# PP5 inh – inhibitors of human protein phosphatase 5 (PP5); P53041; purified PP5c, OMFP substrate fluorescence; AID 1987; hit rate 0.18% among 320,000; inhibition, % at 6.7 µM;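 active means inhibition above the campaign's mean inhibition across all tested compounds plus 3 SD, cut at about 9.5% in these data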;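 further: 0% = DMSO only and 100% = 100 µM cantharidin control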
# HCV core dimer – HCV core protein dimerization inhibition; TR-FRET GST/Flag-core106 dimerization, 1536-well; hit rate 0.33% among 300,000; inhibition, % at 5 µM;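 active means inhibition above the mean of all tested compounds plus 3 SD, set per screening campaign, cut at about 45% in these data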
#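 System: GST/Flag-tagged HCV core106 proteins. Incubation: compound-protein-antibody incubation 4 h at 22.5 °C. Technique: HTRF with 340 nm excitation, 617/671 nm emission. Medium: KF-containing HEPES buffer, pH 7.45, DTT, CHAPS, BSA. Read-out: inhibition (%) from 671 over 617 nm ratio. Also added: Eu(K)-anti-GST 90 ng/mL plus XL665-anti-Flag 1 µg/mL.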
# PP1 counter – PP1-alpha (human) inhibition in PP5 counter-screen. P62136. purified PP1alpha, OMFP fluorescence. inhibition, % at 6.7 µM. hit rate 0.9% among 320,000;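 active means inhibition above the mean inhibition of all tested compounds plus 3 SD, computed separately for each screening campaign, cut at about 15% in these data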
# Target sequence (P62136 whole entry, looked up): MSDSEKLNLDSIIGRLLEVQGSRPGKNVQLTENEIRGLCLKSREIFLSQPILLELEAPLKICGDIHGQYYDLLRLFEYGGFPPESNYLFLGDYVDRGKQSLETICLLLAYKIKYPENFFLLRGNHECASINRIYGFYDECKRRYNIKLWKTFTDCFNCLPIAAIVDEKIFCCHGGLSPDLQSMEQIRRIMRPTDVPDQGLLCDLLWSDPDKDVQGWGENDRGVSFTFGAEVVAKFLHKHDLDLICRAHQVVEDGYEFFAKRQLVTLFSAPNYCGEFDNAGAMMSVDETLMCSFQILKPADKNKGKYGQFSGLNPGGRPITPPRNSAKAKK
# EBNA-1 inh – blocks EBNA-1 binding to DNA. inhibition, % at 14.8 µM. AID 1950. EBNA-1 DNA binding, fluorescence polarization. hit rate 0.34% among 300,000; in the data active means inhibition above about 28%
# ZTA DNA inh – counter-screen for EBNA-1 inhibitors: inhibitors of Epstein-Barr virus ZTA; P03206; ZTA-DNA binding, fluorescence polarization; inhibition, % at 11 µM; hit rate 0.15% among 320,000; AID 2234; in the data active means inhibition above about 33%
# Target sequence (P03206 whole entry, looked up): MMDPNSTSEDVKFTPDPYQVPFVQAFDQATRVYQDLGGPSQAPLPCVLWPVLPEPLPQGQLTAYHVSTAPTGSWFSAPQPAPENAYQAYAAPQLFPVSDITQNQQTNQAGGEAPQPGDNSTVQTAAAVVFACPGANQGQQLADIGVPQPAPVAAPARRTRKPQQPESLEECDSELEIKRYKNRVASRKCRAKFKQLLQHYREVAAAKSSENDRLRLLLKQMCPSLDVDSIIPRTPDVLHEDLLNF
# PP1 inh confirm – confirmation of human PP1 phosphatase inhibitors; shares compounds with PP1 counter; AID 2358; purified PP1alpha, OMFP substrate fluorescence; hit rate 52% among 1,900; inhibition, % at 6.7 µM;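 active means mean PP1 inhibition above a set limit taken from the earlier primary screen, cut at about 15% in these data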
# PP5 inh counter – counter-screen for PP1 inhibitors: human PP5 phosphatase inhibition; shares compounds with PP1 counter; purified PP5c, OMFP fluorescence; inhibition, % at 6.7 µM; hit rate 4% among 1,900;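 active means mean PP5 inhibition over triplicate wells above about 9.5% taken from the earlier PP1 screen, limit read from the data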
# * = called active by the depositor; / = no result given. The list is not random: actives were taken first. Their share in the collection is about 1.7%.
SMILES,PP5 inh,HCV core dimer,PP1 counter,EBNA-1 inh,ZTA DNA inh,PP1 inh confirm,PP5 inh counter
Cc1cccc(N2CC(C(=O)Nc3nnc(SCC(=O)Nc4cc(C)on4)s3)CC2=O)c1 (stereo not given),-1,40,27*,6,11,27*,-3
COc1cccc(/C=N/Nc2cc(-n3nc(C)cc3-c3ccccc3)ncn2)c1O,3,2,21*,-4,-7,32*,-1
COc1ccc(-c2nc(NC(=O)c3[nH]c(C)c(C(C)=O)c3C)sc2C)cc1,4,8,1,6,-13,/,/
Cc1nc([N+](=O)[O-])cn1CC(=O)Nc1ccc(F)c(Cl)c1,1,-3,0,1,0,/,/
CCOC(=O)c1ccc(N2C(=O)c3n[nH]c(-c4ccco4)c3C2c2cccc([N+](=O)[O-])c2)cc1 (stereo not given),1,27,11,10,12,/,/
CN(C)c1ccc(N=Nc2ccc(S(N)(=O)=O)cc2)cc1,4,-34,20*,0,5,13,-4
CCc1ccc(NC(=O)Cn2ncc3c4ccccc4n(C)c3c2=O)cc1,-3,11,24*,2,11,22*,-5
Cn1c(-c2ccccc2)cc2c3no[n+]([O-])c3ccc21,3,-9,7,-1,-12,/,/
N#CC1=C(N)SC(N)=C(C#N)C1c1ccc(C(F)(F)F)cc1,6,14,39*,1,21,4,-5
Cc1ccc(C(NC(=O)C(C)C)c2cc([N+](=O)[O-])c3cccnc3c2O)cc1 (stereo not given),5,-3,26*,-1,0,20*,-1
COC(=O)c1ccc(CNC(=O)c2ccc(COc3ccccc3)cc2)cc1,0,20,26*,7,12,24*,-2
Cc1nc(N2CCC(C)CC2)c2c(C)c(C(=O)Nc3cccc(C(F)(F)F)c3)sc2n1,4,-9,-4,3,8,/,/
S=C(NCc1ccco1)N1CCN(c2ccccn2)CC1,0,-1,0,-4,1,/,/
c1ccc(Cn2nnc(CNc3ccccc3)c2-c2c(CNc3ccccc3)nnn2Cc2ccccc2)cc1,4,0,23*,-3,-13,4,1
CCCOc1ccc(-c2c(C(=O)N/N=C(\C)c3cccs3)nnn2-c2nonc2N)cc1,0,21,-4,0,2,/,/
COC(=O)C(NC(=O)CCc1nnc2ccc(N3CCC(C)CC3)nn12)C(C)C (stereo not given),1,2,31*,5,7,-4,-2
Cc1cccc(C)c1Nc1nnc(SCC(=O)Nc2cc(S(=O)(=O)N3CCCCC3)ccc2Cl)s1,4,41,24*,4,6,21*,0
CC1=NN(c2ccccc2)C(=O)/C1=C/c1cccs1,3,-1,-1,-3,-15,/,/
COc1ccccc1C(=O)CSc1ccccn1,-1,-3,-6,7,8,/,/
COc1ccc(-c2oc3ccccc3c2C#Cc2cncn2C)cc1,3,/,18*,/,25,25*,-6
CCc1cc(C(=O)N(C)CC(=O)Nc2c(Cl)cccc2Cl)sc1C,-1,/,-3,/,2,/,/
CCN(CC)CCOc1ccc(Br)cc1,-1,-3,0,10,-6,/,/
COC(=O)COc1c(/C=C\c2nc(O)c([N+](=O)[O-])c(=O)[nH]2)cccc1OC,-1,16,1,2,13,/,/
Cc1sc2nc(CN3CCOCC3)nc(NS(=O)(=O)c3cc(Cl)ccc3Cl)c2c1C,1,/,-4,/,7,/,/
CC(C)C(=O)NC(c1cccs1)c1cc([N+](=O)[O-])c2cccnc2c1O (stereo not given),1,-2,26*,-8,4,16*,8
SMILES,PP5 inh,HCV core dimer,PP1 counter,EBNA-1 inh,ZTA DNA inh,PP1 inh confirm,PP5 inh counter
NC(=O)CC(NC(=O)Cc1ccc(Br)cc1)c1ccc(N2CCC(Br)CC2)c([N+](=O)[O-])c1 (stereo not given),0,-9,27*,4,-10,16*,-4
CCCCCCCCCCCCCCCCn1cc[n+](C)c1,3,-3,25*,-4,11,-12,1
Nc1c([N+](=O)[O-])cnnc1-c1ccccc1,2,-9,0,6,-9,/,/
CC(=O)NCCOc1nc(N2CCCCC2)nc(N2CCCCC2)n1,0,-1,-3,1,9,/,/
CCCCC1=CC2=CC(=O)C(C)(OC(=O)CC)C(=O)C2=CN1CCc1c[nH]c2ccccc12 (stereo not given),1,14,20*,-17,-11,3,8
Cc1ccc(S(=O)(=O)N(CC(=O)N/N=C/c2ccccc2C(=O)O)c2cc(Cl)cc(Cl)c2)cc1,1,27,19*,4,-10,19*,1
CN(Cc1ccnc2ccccc12)C(=O)C1CCC(=O)N(Cc2ccccc2F)C1 (stereo not given),-1,-6,-3,-1,-12,/,/
C#CCOCCOCCOCCNc1nc(N2CCN(C(=O)CCCCCCCCCCNC(=O)Cn3cc(C[C@@H](C)O)nn3)CC2)nc(N2CCN(C(=O)CCCCCCCCCCNC(=O)[C@H](CCCCN)n3cc(C[C@@H](C)CC)nn3)CC2)n1,5,-5,38*,-4,7,31*,1
Cc1ccc(CN(C)C(=O)CSc2nnc3n2CCCCC3)c(C)c1,-2,/,-1,/,13,/,/
O=C(c1ccccc1)C1C(c2ccccc2)C1[N+](=O)[O-] (stereo not given),-2,-5,1,-5,2,/,/
Cc1c(NC(=O)c2cccc(-c3cc4ccccc4oc3=O)c2)cccc1-c1nc2ncccc2o1,1,-22,23*,16,-8,31*,0
N#CCCN(C(=O)COC(=O)CCN=C1NS(=O)(=O)c2ccccc21)c1ccc(F)cc1,-1,-1,39*,-4,-2,-3,-2
COc1ccc(C(=O)NCc2ccncc2)cc1S(=O)(=O)NCc1ccc(Cl)cc1,2,/,-2,/,25,/,/
CC1=C(C(=O)OCc2ccccc2)C(c2ccc(-c3ccccc3)cc2)NC(=O)N1CCCCCC(=O)O (stereo not given),-1,29,19*,5,13,3,-4
OC(COCc1ccccc1)CN1CCN(Cc2ccc3c(c2)OCO3)CC1 (stereo not given),1,1,-2,10,-11,/,/
Cc1cccc(Nc2nc(-c3ccccn3)cs2)n1,9,-7,64*,-1,-17,53*,2
Cc1ccc(NC(=O)C2(c3cccs3)CCOCC2)cc1C,1,-8,-1,1,7,/,/
Cn1c(NC(=O)c2ccco2)c(-c2ccccc2)c(=O)c2ccccc21,-1,-7,0,-13,-6,/,/
COc1ccc(Oc2nc(-c3ccccn3)ncc2OC)cc1,3,2,22*,7,6,32*,3

# Bioassay records: PubChem, The Scripps Research Institute Molecular Screening Center
